Compounds with a hit are over-represented: about 2.4% of the library has one in this group of screens.
697 NFkB inh: inhibitors of the PMA/ionomycin-induced NF-kB reporter in 697 B cells; inhibition, % at 4 µM; AID 435022; actives 0.33% (n = 330,000); 697 B-cell NF-kB luciferase reporter, 16 h; in the data active = inhibition above about 35%
NR2E3 ag-1: human photoreceptor-specific nuclear receptor agonism; AID 602229; CHO-S Gal4-NCOR/VP16-NR2E3 two-hybrid, luciferase; actives 0.35% (n = 360,000); Q9Y5X4; inhibition of corepressor binding, % at 3.98 µM;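 active = inhibition above the mean of all tested compounds plus 3 SD, cut at about 70% in these data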;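 note: higher means lower luciferase signal from less NR2E3 corepressor binding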
Target sequence (Q9Y5X4 whole entry, looked up, the tested form may be a part): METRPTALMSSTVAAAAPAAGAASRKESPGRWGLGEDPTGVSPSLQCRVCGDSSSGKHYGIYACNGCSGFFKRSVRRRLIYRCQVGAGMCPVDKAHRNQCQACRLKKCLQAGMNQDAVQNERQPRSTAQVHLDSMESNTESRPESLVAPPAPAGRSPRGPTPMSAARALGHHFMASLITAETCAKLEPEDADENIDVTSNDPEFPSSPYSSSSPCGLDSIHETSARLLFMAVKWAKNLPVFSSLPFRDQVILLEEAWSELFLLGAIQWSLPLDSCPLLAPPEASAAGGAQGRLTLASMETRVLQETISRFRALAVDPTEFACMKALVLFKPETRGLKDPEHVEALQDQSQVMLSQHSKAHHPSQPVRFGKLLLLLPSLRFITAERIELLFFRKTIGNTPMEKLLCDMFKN
Jurkat NFkB inh: inhibitors of the PMA/ionomycin-induced NF-kB reporter in Jurkat cells. PMA/ionomycin-induced NF-kB luciferase reporter, luminescence. inhibition, % at 4 µM. actives 0.53% (n = 330,000); in the data active = inhibition above about 50%
NR2E3 ag-2: agonists of human nuclear receptor NR2E3; AID 2300; inhibition of corepressor binding, % at 4.78 µM; Q9Y5X4; GST-NR2E3/biotin-RetCOR TR-FRET, 1536-well; actives 0.12% (n = 320,000);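 active = percent inhibition above the cutoff of mean plus 3 SD of all tested compounds, set per screening campaign, cut at about 20% in these data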
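Test system – NR2E3–RetCOR corepressor complex · Quantity – NR2E3 fusion 1.35 nM · Buffer or medium – Tris pH 7.5 · Incubation – Compound–protein incubation for 5 h at 4 °C · Technique – TR-FRET, Eu(K)-anti-GST donor, streptavidin-D2 acceptor, ex 340, em 617/671 nm · Evaluation – percent inhibition of 671/617 nm emission ratio versus biotin and DMSO controls · Plate – 1536-well format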
aDG glyco up: increases alpha dystroglycan glycosylation; Pro5-aDG cells, alpha-DG glycosylation AlphaScreen (IIH6); 0% Pro5, 100% B10-LARGE cell signal; activation, % at 10 µM; actives 0.22% (n = 360,000); AID 624168;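 active = activation of at least 8% versus controls, or a plate z-score of at least 8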;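 note: Pro5 are CHO cells carrying HIG-tagged alpha-DG that lacks glycosylation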
MPTP inh: permeability transition pore inhibition; isolated mouse mitochondria, Ca2+ swelling absorbance, 30 min; inhibition, % at 10 µM; actives 1.4% (n = 360,000); AID 602449;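 active = inhibition of 50% or more, scaled per plate between neutral and stimulator controls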
MPTP counter: mitochondrial membrane potential, counter-screen. actives 78% (n = 5,000). isolated mitochondria, Rhodamine 123 fluorescence. inhibition, % at 10 µM. AID 624504. shares compounds with MPTP inh; in the data active = inhibition above about 22%
MPTP abs DR: MPTP inhibition, dose response swelling confirmation. shares compounds with MPTP inh. isolated mitochondria swelling, absorbance. IC50, µM. actives 58% (n = 780); in the data active = IC50 below about 20 µM
MPTP counter DR: counter-screen for mitochondrial permeability transition pore inhibitors, dose response | IC50, µM | actives 49% (n = 780) | AID 651564 | isolated mitochondria counterscreen, fluorescence read-out | shares compounds with MPTP inh; in the data active = IC50 below about 80 µM
A number is an active result; 0 = inactive; - = no result given.

SMILES	697 NFkB inh	NR2E3 ag-1	Jurkat NFkB inh	NR2E3 ag-2	aDG glyco up	MPTP inh	MPTP counter	others
O=[N+]([O-])c1ccc2c(c1)CO[C@@]21O[C@H](CCO)C[C@H](O)[C@H]1O	-	0	-	-	0	0	-
CCO[C@@H]1OC(C(=O)NCc2nc3ccccc3[nH]2)=C[C@H](C2CC2)[C@H]1CCCO	0	0	0	0	0	0	-
CCn1c2ccccc2c2cc(NC(=O)CNCC3CCCO3)ccc21 (stereo unspecified)	0	0	0	0	0	61	0	MPTP abs DR=0;MPTP counter DR=0
O=[N+]([O-])c1cc(C(F)(F)F)ccc1NCCCCNS(=O)(=O)c1ccc(Cl)cc1	0	0	0	0	0	86.5	90.3
CC(Oc1ccccc1)C(=O)Nc1nnc(S(=O)(=O)N2CCCCC2)s1 (stereo unspecified)	0	0	0	0	0	0	-
NC(=O)C1CCN(C(=O)C(Cc2ccccc2)NC(=O)c2ccccc2)CC1 (stereo unspecified)	0	0	0	0	0	0	-
O=C(Nc1ccc(F)c(Cl)c1)Nc1csc2ccccc12	0	0	0	0	0	76	68
O=C(Nc1ccccc1)Nc1ccc2snnc2c1	0	0	0	0	0	100.9	92.2
O=C(NCc1ccc2c(c1)OCO2)c1c(-c2ccccc2)sc2ccccc12	0	0	0	-	0	82	79
CC(=O)Nc1ccc(C2=NOC(C)(C)C(=O)N2Cc2cccc(C#N)c2)cc1	-	0	-	-	0	0	-
O=C(Cn1cnc2c(oc3ccccc32)c1=O)N1CCCc2ccccc21	0	0	0	0	0	0	-
CCOC(=O)c1sc(NC(=O)CSc2n[nH]c(-c3ccc(Cl)cc3Cl)n2)c(C#N)c1C	0	0	0	0	0	83	83
CC[C@H](C)Cc1cn([C@@H](CCCCN)C(=O)NCCCCCCCCCCC(=O)N2CCNCC2)nn1	0	0	0	0	0	89	0
CC(C)COc1ccc(-c2nnc(-c3ccncc3)o2)cc1	0	0	0	0	0	59	51
CCC(Oc1ccccc1)C(=O)Nc1nnc(S(=O)(=O)N2CCCC2)s1 (stereo unspecified)	0	0	0	0	0	85	20
COC(=O)c1cccc(CN2C(=O)C(C)Oc3ccc(C)cc32)c1 (stereo unspecified)	-	0	-	-	0	0	-
O=C(CSc1nnc(CNC(=O)c2ccccc2F)o1)c1ccc(Cl)cc1	0	0	0	0	0	69	0	MPTP abs DR=0;MPTP counter DR=26
c1csc(-c2ccc(N3CCOCC3)nn2)c1	0	0	0	0	0	0	-
NC[C@@H]1O[C@H](C23CC4CC(CC(C4)C2)C3)Cc2c1ccc(O)c2O	0	0	0	0	0	93.6	0
Cc1cccc(N2C(=O)c3ccc(Br)cc3C2=O)n1	0	0	0	0	0	0	-
CCO[C@H]1OC(C(=O)N2CCN(Cc3ccc4c(c3)OCO4)CC2)=C[C@@H](C2CC2)[C@@H]1CCCO	0	0	0	0	0	0	-
O=C1c2ccc(Br)cc2C(=O)N1c1ccc(Cc2ccncc2)cc1	-	0	-	-	0	102	92
COc1ccc(-c2noc(CCC(=O)NCCCN3CCC(Cc4ccccc4)CC3)n2)cc1	0	0	0	0	5.5	62.8	41.9
O=C(Nc1ccc(F)cc1F)Nc1ccc(F)cc1F	0	0	0	0	0	0	-
Cc1ccc(NC(=O)CSc2ncnc3ccccc23)cc1S(=O)(=O)N1CCCCC1	0	0	0	0	0	79	71
Cc1ccc(SCC(=O)OCC(=O)N(C)CC(=O)Nc2ccccc2Cl)cc1C	0	0	0	0	0	0	-
COc1ccc(-c2cn3ccccc3n2)cc1	0	0	0	0	0	0	-
Cc1cccc(Nc2nc(N)c([N+](=O)[O-])c(N3CC(C)CC(C)C3)n2)c1 (stereo unspecified)	0	0	0	0	0	56.0	0	MPTP abs DR=0;MPTP counter DR=62.7

Screening data from PubChem BioAssay.
